According to PMC3343186 (Nature, 2012):
Each block holds one molecule with its values, some of them ahead of it.

What was measured:
[1] = tested on: metabolic genes in DIO mice tissues; test: Metabolic gene expression in liver, WAT and skeletal muscle of DIO mice; format: in vivo; conditions: 100mg/kg i.p. b.i.d., 30 days
In short: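 Diet-induced obese C57BL6 mice, 20 weeks old, had 14 weeks on high-fat diet (20% carbohydrate, 60% fat) and continued on it under twice-daily i.p. dosing. Liver, WAT and skeletal muscle mRNA was quantified by QPCR, normalised to Cyclophilin b. n=6-10.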

C57Bl6 mice [2] = test: Circadian wheel running activity under constant darkness; format: in vivo; conditions: single dose 100 mg/kg i.p. at CT6
In short: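 C57Bl6 mice in wheel cages were kept 7 days on 12h:12h L:D, then moved to constant darkness. After 12 days in D:D, mice received a single i.p. injection of vehicle or test compound at CT6.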

ob/ob mice = test: ob/ob mice, 12-day dosing; format: in vivo; conditions: 100 mg/kg i.p. b.i.d., 12-days
In short: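 Leptin-deficient ob/ob mice were dosed 100 mg/kg i.p. twice daily for 12 days. Body weight and body fat content were tracked; glucose and insulin tolerance were also assessed. Mean ± s.e.m., n=6-10.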

lean C57Bl6 mice = test: Fasting plasma TG and Chol in lean C57Bl6 mice; format: in vivo; conditions: 100 mg/kg i.p. b.i.d., 10 days
In short: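 Lean C57Bl6 mice were given 100 mg/kg i.p. twice daily at CT0 and CT12 for 10 days, then fasting plasma triglycerides and total cholesterol were measured. Mean ± s.e.m., n=6-10.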

C57Bl6 mice [3] = test: Circadian locomotor activity under L:D; format: in vivo; conditions: L:D 12h:12h, single injection
In short: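 Wheel-running actograms were recorded in C57Bl6 mice kept on 12:12 L:D after single i.p. injections of vehicle or test compound. The protocol was otherwise as in the constant-darkness wheel experiment. n=6-10.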

[4] = tested on: diet-induced obese C57BL6 mice; test: Diet-induced obese mice, 30-day treatment; format: in vivo; conditions: DIO C57Bl6 mice, 100mg/kg i.p. b.i.d., 30 days
[5] = cited from earlier work
REV-ERBα = target: T1, REV-ERBα (Homo sapiens, UniProt P20393); format: cell-based; conditions: HEK293 cells, comparison with SR9011 and SR9009
T1 sequence (P20393 284-614 limits assumed): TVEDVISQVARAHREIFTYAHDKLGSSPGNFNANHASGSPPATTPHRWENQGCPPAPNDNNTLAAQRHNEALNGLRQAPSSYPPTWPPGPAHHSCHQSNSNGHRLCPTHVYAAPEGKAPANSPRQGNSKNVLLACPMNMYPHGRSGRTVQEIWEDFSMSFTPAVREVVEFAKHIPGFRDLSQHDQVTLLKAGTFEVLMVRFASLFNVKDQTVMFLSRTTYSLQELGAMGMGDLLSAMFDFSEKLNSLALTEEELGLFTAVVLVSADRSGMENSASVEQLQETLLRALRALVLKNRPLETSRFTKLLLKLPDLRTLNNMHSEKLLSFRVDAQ

[6] = tested on: core clock genes in the hypothalamus; test: Core clock gene expression in hypothalamus; format: in vivo, mice
C57Bl6 mice [7] = test: Comprehensive laboratory animal monitoring system; format: in vivo
In short: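 C57Bl6 mice in CLAMS cages were dosed 100 mg/kg i.p. twice daily at CT0 and CT12 for 10 days. Oxygen consumption (VO2) and RER were recorded across diurnal and nocturnal phases. Fat mass was measured by DEXA after the run. Mean ± s.e.m., n=6-10.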

SCN explants (Per2:luc) = test: Bioluminescence of SCN explants from Per2:luc reporter mouse; format: cell-based; conditions: 5 μM
Balb/c or C57Bl6 mice = test: Body weight and fat mass in lean mice on chronic dosing; format: in vivo
In short: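 Balb/c mice given 100 mg/kg i.p. twice daily at CT0 and CT12 for 12 days; body weight and fat mass followed over treatment. Mean ± s.e.m., n=6-10 mice.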

[8] = tested on: metabolic genes in skeletal muscle; test: Circadian gene expression in skeletal muscle after single dose; format: in vivo, mice; conditions: single dose 100 mg/kg i.p. at CT0
In short: (§1)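 Male C57BL6 mice, 8-10 weeks, housed on 12h:12h L:D or in constant darkness, received a single 100 mg/kg i.p. dose at CT0. Groups (n=6) were sacrificed at CT0, CT6, CT12 and CT18; tissue mRNA measured by real-time QPCR. Data double plotted; mean ± s.e.m.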

[9] = tested on: REV-ERB responsive genes in the liver; test: Expression of REV-ERB responsive genes in liver after 6-day dosing; format: in vivo, mice; conditions: various doses i.p., b.i.d., 6-days
[10] = tested on: metabolic genes in white adipose tissue (WAT); test: Circadian gene expression in white adipose tissue after single dose; format: in vivo, mice
In short: as §1

[11] = tested on: clock and metabolic genes in the liver; test: Circadian gene expression in liver after single dose; format: in vivo, mice
In short: as §1

[12] = D:D, 100 mg/kg i.p. single dose at CT0
[13] = C57Bl6 mice, 100mg/kg i.p. b.i.d., 10 days
[14] = single dose 100 mg/kg i.p. at CT0

expression of genes encoding enzymes involved in TG synthesis in WAT [1]: decrease in expression
SMILES: CCOC(=O)N1CCC(CN(Cc2ccc(Cl)cc2)Cc2ccc([N+](=O)[O-])s2)C1 (centres unmarked) [SR9009]
Cpt1b expression in skeletal muscle [1]: induced the expression
Fasn expression in liver [1]: significant decrease
Hk1 expression in skeletal muscle [1]: induced the expression
Hmgcr expression in liver [1]: significant decrease
Pkm2 expression in skeletal muscle [1]: induced the expression
Ppargc1b expression in skeletal muscle [1]: induced the expression
Scd1 expression in liver [1]: significant decrease
Srebf2 expression in liver [1]: significant decrease
Ucp3 expression in skeletal muscle [1]: induced the expression
locomotor activity during the subject dark phase (C57Bl6 mice [2]): loss of the subsequent active period
glucose or insulin tolerance (ob/ob mice): no significant alterations
weight gain (ob/ob mice): suppressed the degree of weight gain
plasma total cholesterol (lean C57Bl6 mice): reduce the levels
plasma triglycerides (lean C57Bl6 mice): reduce the levels
delay in the onset of locomotor activity (C57Bl6 mice [3]): 1 to 3 h
decrease in plasma insulin levels (trend) [4]: 35%
decrease in plasma leptin [4]: 80%
decrease in plasma total cholesterol (Chol) ([4]; fasting): 47%
decrease in plasma triglycerides (TGs) ([4]; fasting): 12%
reduction of plasma glucose ([4]; fasting): 19%
reduction of plasma non-esterified fatty acids (NEFA) ([4]; fasting): 23%
decrease in proinflammatory cytokine IL-6 ([4]; plasma): 72%

activity in GAL4-REV-ERBα and GAL4-REV-ERBβ cotransfection assays (REV-ERBα): limited activity
SMILES: CC(C)(C)OC(=O)CN(Cc1ccc(Cl)cc1)Cc1ccc([N+](=O)[O-])s1 [GSK4112]
plasma exposure [5]: no plasma exposure

Cyp7a1 expression in liver [9]: dose-dependently suppressed
Cyp7a1 expression in liver [11, 14]: decreased
SMILES: CCCCCNC(=O)N1CCC(CN(Cc2ccc(Cl)cc2)Cc2ccc([N+](=O)[O-])s2)C1 (centres unmarked) [SR9011]
locomotor activity during the subject dark phase (C57Bl6 mice [2]): loss of the subsequent active period
circadian pattern of Rev-erbα expression in hypothalamus ([6]; D:D conditions): completely suppressed
Bmal1 expression in hypothalamus [6, 12]: left shift in the phase
Cry2 expression in hypothalamus [6, 12]: suppressed
Per2 expression amplitude in hypothalamus [6, 12]: enhanced
circadian pattern of expression of Npas2 in hypothalamus [6, 12]: completely eliminated
pattern of expression of Clock in hypothalamus [6, 12]: enhanced amplitude of the oscillation
circadian pattern of Rev-erbα expression in hypothalamus ([6]; L:D conditions): no effect
increase in nocturnal food consumption (C57Bl6 mice [7]; [13]): 10%
increase in oxygen consumption (VO2) (C57Bl6 mice [7]; [13]): 5%
rate of food intake (C57Bl6 mice [7]; [13]): no effect
respiratory exchange ratio (C57Bl6 mice [7]; [13]): no change
total daily food intake (C57Bl6 mice [7]; [13]): no effect
decrease in movement (C57Bl6 mice [7]; C57Bl6 mice, 100mg/kg i.p. b.i.d., 10 days, x-axis beam breaks): 15%
fat mass (DEXA) vs. vehicle (C57Bl6 mice [7]; after 10-day CLAMS experiment): decrease in fat mass
amplitude of the oscillations in SCN explants (SCN explants (Per2:luc)): suppressed the amplitude
circadian oscillations in SCN explants (SCN explants (Per2:luc)): reversible inhibition of circadian oscillations
period of the oscillations in SCN explants (SCN explants (Per2:luc)): no effect on the period
body weight and fat mass (Balb/c or C57Bl6 mice; 100mg/kg, i.p., b.i.d., 12 days): weight loss due to decreased fat mass
food intake (Balb/c or C57Bl6 mice; chronic administration, data not shown): not affected
Cpt1b expression in skeletal muscle [8]: elevated
Hk1 expression in skeletal muscle [8]: increase
Pkm2 expression in skeletal muscle [8]: increase
Pppargc1b expression in skeletal muscle [8]: elevated
Ucp3 expression in skeletal muscle [8]: elevated
plasma total cholesterol (lean C57Bl6 mice): reduce the levels
plasma triglycerides (lean C57Bl6 mice): reduce the levels
delay in the onset of locomotor activity (C57Bl6 mice [3]): 1 to 3 h
Serpine1 expression in liver [9]: dose-dependent suppression
Nocturnin (Ccrn4l) expression in adipose tissue ([10]; single dose): suppression
Dgat1 expression in WAT [10, 14]: suppressed
Dgat 2 expression in WAT [10, 14]: suppressed
Hsl expression in WAT [10, 14]: suppressed
Mgat circadian expression in WAT [10, 14]: disturbed
Plin1 expression in WAT [10, 14]: suppressed
Nampt gene expression in the liver ([11]; single dose): suppressed the circadian rhythm
Nocturnin (Ccrn4l) expression in hepatic tissue ([11]; single dose): suppression
Bmal1 expression in liver [11, 14]: unaffected
Fasn expression in liver [11, 14]: phase shifted
Npas2 expression in liver [11, 14]: unaffected
Per2 expression pattern in liver [11, 14]: altered
Ppargc1a circadian expression in liver [11, 14]: suppressed
Ppargc1b circadian expression in liver [11, 14]: suppressed
Scd1 expression in liver [11, 14]: suppressed
Srebf1 expression in liver [11, 14]: suppressed
Srebf2 expression in liver [11, 14]: decreased
Hmgcr expression in liver ([11]; single dose 100 mg/kg i.p. at CT0, acute model): unaffected
